In ChEMBL document CHEMBL3804820, “2-hydroxyisoquinoline-1,3(2H,4H)-diones (HIDs) as human immunodeficiency virus type 1 integrase inhibitors: Influence of the alkylcarboxamide substitution of position 4” (Eur J Med Chem, 2016):

Assays:
[1] = Inhibition of recombinant HIV1 reverse transcriptase RNase H activity using calf thymus ssDNA-[3H]-RNA as template/primer incubated for 10 mins; set-up: species or system Human immunodeficiency virus 1
Outline: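 Recombinant HIV-1 RT (4.5 pmol) preincubated with compound 10 min at 37 °C. Then reacted 10 min at 37 °C with [3H]-RNA/calf thymus DNA hybrid (20,000 cpm) in 50 mM Tris-HCl pH 8.0, 10 mM DTT, 6 mM MgCl2, 80 mM KCl. Stopped with cold TCA/pyrophosphate; released radioactivity taken by subtraction from undigested control.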

[2] = target: T1, Human immunodeficiency virus type 1 integrase (Human immunodeficiency virus 1, UniProt Q7ZJM1); assay: Inhibition of HIV1 integrase 3'-processing activity using 5'-ACTGCTAGAGATTTTCCACACTGACTAAAAGGGTC-[biotin]3' as substrate incubated for 1 hr by ELISA
T1 sequence (Q7ZJM1 whole entry): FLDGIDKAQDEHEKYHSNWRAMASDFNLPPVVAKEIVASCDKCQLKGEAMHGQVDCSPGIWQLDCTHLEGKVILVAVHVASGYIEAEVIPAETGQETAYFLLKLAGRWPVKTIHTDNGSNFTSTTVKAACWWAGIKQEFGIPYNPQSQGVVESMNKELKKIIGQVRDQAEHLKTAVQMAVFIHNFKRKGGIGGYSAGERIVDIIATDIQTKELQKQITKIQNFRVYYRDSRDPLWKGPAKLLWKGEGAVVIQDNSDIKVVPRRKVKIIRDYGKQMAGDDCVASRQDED

[3] = Cytotoxicity against human MT4 cells assessed as reduction in cell viability by MTT assay; assay type: cell-based
Outline: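 MT-4 cell viability was measured by MTT reduction, run in parallel with the antiviral assay using 5-fold serial compound dilutions. CC50 is the concentration reducing viability by 50%.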

[4] = target: T1, Human immunodeficiency virus type 1 integrase; assay: Inhibition of HIV1 integrase using 3'-biotin-labelled and 5'-digoxigenin-labelled oligonucleotide substrate incubated for 1 hr by ELISA
Outline: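 ELISA with a 3'-biotin oligo and a 5'-digoxigenin partner oligo. Overall assay uses the full complementary oligo; strand transfer uses a precleaved oligo lacking the 3'-GT. Integrase at 160 nM final, annealed oligos 7 nM, in 10 mM MgCl2, 5 mM DTT, 20 mM HEPES pH 7.5, 0.5% PEG, 15% DMSO. Run 1 h at 37 °C, products denatured with NaOH, detected on avidin plates.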

[5] = test system: Human immunodeficiency virus 1; assay: Antiviral activity against HIV1 3B infected in human MT4 cells assessed as reduction in virus-induced cytopathic effect by MTT assay; assay type: functional, organism-based; conditions: Human immunodeficiency virus 1, 3B
Outline: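 MT-4 cells infected with 100-300 CCID50 of HIV-1 IIIB, in the presence of 5-fold serial dilutions of compound. Cytopathic effect read by MTT reduction to formazan, measured spectrophotometrically. EC50 is the concentration giving 50% protection against virus-induced CPE.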

[6] = test system: Human immunodeficiency virus 1; assay: Selectivity ratio of EC50 for raltegravir resistant HIV1 harboring integrase Q148H mutant infected in human MT4 cells to EC50 for wild type HIV1 3B infected in human MT4 cells; assay type: functional
Outline: (§1)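 MT-4/MTT cytopathic-effect assay in human MT-4 lymphocytes. Cells were infected with 100–300 CCID50 of each virus stock in the presence of 5-fold serial drug dilutions. The HIV-1 IIIB wild-type stock was titrated on MT-4 cells. Viability was read spectrophotometrically as formazan from MTT reduction. EC50 is the concentration giving 50% protection against CPE for each strain. Fold-change is mutant-strain EC50 relative to wild-type EC50.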

[7] = test system: Human immunodeficiency virus 1; assay: Selectivity ratio of EC50 for raltegravir resistant HIV1 harboring integrase N155H mutant infected in human MT4 cells to EC50 for wild type HIV1 3B infected in human MT4 cells; assay type: functional; outline: as §1
[8] = target: T2, CYP1A2 (Homo sapiens, UniProt P05177); assay: Inhibition of human recombinant CYP1A2 using CEC as substrate at 10 uM incubated for 30 mins by fluorimetry relative to control; assay type: ADME; conditions: recombinant CYP1A2, probe CEC
T2 sequence (P05177 whole entry): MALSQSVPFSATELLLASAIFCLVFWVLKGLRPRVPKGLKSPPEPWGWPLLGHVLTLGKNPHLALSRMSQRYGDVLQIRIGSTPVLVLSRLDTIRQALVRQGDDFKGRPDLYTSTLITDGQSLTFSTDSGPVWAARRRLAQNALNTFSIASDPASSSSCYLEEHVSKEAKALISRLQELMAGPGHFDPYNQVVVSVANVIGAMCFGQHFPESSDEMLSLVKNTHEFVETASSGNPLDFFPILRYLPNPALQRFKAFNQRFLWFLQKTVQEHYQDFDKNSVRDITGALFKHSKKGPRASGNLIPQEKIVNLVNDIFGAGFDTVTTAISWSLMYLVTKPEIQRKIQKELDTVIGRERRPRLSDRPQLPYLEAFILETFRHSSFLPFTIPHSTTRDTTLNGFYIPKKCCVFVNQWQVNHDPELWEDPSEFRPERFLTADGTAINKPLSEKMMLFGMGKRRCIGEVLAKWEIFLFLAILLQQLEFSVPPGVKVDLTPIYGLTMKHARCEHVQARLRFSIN
Outline: (§2)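 Recombinant CYP isoforms, each with its fluorogenic substrate: CYP1A2 and CYP2C19 with CEC, CYP2C9 and CYP2D6 with MFC, CYP3A4 with BFC. Read as percentage inhibition of control, standard contract assays.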

[9] = target: CYP2C19 (Homo sapiens, UniProt P33261); assay: Inhibition of human recombinant CYP2C19 using CEC as substrate at 10 uM incubated for 50 mins by fluorimetry relative to control; assay type: ADME; conditions: recombinant CYP2C19, probe CEC; outline: as §2
Chain of CYP2C19 (P33261 whole entry): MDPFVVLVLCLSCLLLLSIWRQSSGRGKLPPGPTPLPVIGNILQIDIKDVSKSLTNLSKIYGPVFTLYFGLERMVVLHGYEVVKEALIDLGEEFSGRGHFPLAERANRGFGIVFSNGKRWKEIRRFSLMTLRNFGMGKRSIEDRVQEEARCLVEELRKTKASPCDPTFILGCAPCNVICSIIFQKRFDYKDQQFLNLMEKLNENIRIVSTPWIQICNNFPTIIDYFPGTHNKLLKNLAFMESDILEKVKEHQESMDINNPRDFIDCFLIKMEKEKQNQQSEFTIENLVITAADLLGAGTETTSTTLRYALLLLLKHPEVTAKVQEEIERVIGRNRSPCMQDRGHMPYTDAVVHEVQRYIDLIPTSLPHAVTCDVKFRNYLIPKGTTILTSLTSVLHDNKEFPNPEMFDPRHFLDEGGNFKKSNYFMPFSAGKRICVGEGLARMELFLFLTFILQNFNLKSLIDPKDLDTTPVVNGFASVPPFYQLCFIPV

[10] = target: CYP3A4 (Homo sapiens, UniProt P08684); assay: Inhibition of human recombinant CYP3A4 using BFC as substrate at 10 uM incubated for 30 mins by fluorimetry relative to control; assay type: ADME; conditions: recombinant CYP3A4, probe BFC; outline: as §2
Chain of CYP3A4 (P08684 whole entry): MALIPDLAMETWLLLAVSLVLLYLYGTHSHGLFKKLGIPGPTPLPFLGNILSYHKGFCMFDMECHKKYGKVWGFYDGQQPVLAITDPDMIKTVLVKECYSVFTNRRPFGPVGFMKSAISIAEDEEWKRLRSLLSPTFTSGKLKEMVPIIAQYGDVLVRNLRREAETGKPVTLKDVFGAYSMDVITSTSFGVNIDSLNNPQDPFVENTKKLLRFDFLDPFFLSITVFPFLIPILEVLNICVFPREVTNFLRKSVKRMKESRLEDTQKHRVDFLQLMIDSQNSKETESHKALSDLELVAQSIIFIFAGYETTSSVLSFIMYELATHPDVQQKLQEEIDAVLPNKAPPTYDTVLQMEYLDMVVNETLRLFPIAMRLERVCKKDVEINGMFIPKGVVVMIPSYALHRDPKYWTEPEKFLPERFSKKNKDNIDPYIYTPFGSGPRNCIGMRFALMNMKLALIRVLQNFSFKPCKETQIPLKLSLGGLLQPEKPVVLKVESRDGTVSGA

[11] = test system: MDCK-II; assay: Inhibition of human P-gp expressed in MDCK2-MDR1 cells assessed as reduction in calcien-AM efflux at 1 uM incubated for 20 mins by fluorimetry relative to control; assay type: cell-based
Outline: (§3)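 P-gp efflux inhibition in MDR1-MDCKII cells with calcein AM substrate, tested up to 100.0 µM. Read as percentage inhibition of control.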

[12] = test system: MDCK-II; assay: Inhibition of human P-gp expressed in MDCK2-MDR1 cells assessed as reduction in calcien-AM efflux at 30 uM incubated for 20 mins by fluorimetry relative to control; assay type: cell-based; outline: as §3
[13] = test system: MDCK-II; assay: Inhibition of human P-gp expressed in MDCK2-MDR1 cells assessed as reduction in calcien-AM efflux at 100 uM incubated for 20 mins by fluorimetry relative to control; assay type: cell-based; outline: as §3
[14] = test system: HepG2; assay: Cytotoxicity against human HepG2 cells assessed as increase in membrane permeability at 100 uM after 72 hrs by fluorescent image analysis relative to untreated control; assay type: cell-based; conditions: hepg2, 72 h
[15] = Cytotoxicity against human HepG2 cells assessed as reduction in mitochondrial membrane potential at 1 uM after 72 hrs by fluorescent image analysis relative to untreated control; assay type: cell-based; conditions: read-out: INH
Outline: (§4)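 Contract in vitro cytotoxicity panel covering cell number, intracellular free calcium, nuclear size, membrane permeability and mitochondrial membrane potential. Compounds tested at 1.0, 30.0 and 100.0 µM; values are percentage change versus untreated control, and IC50 where derived.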

[16] = Cytotoxicity against human HepG2 cells assessed as reduction in mitochondrial membrane potential at 30 uM after 72 hrs by fluorescent image analysis relative to untreated control; assay type: cell-based; conditions: read-out: INH; outline: as §4
[17] = Cytotoxicity against human HepG2 cells assessed as reduction in mitochondrial membrane potential at 100 uM after 72 hrs by fluorescent image analysis relative to untreated control; assay type: cell-based; conditions: read-out: INH; outline: as §4
[18] = Apparent permeability coefficient in human Caco2 cells at pH 6.5/7.4 at 10 uM; assay type: ADME, cell-based; conditions: Caco-2, pH 6.5
Outline: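 A-to-B permeability measured in Caco-2 monolayers at pH 6.5/7.4, reported as Papp. Standard contract assay.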

`CCCCCCNC(=O)C1C(=O)N(O)C(=O)c2ccccc21` (stereo not drawn) showed an IC50 [1] of 5.35 µM, an IC50 [2] of 0.51 µM and a CC50 [3] of 57.7 µM. The IC50 [4] was 0.085 µM, the EC50 [5] was 2.7 µM and the “Ratio EC50” value [6] was 1. The “Ratio EC50” value [7] was 1, the inhibition at 0.5 h, 10 µM [8] was 12.7% and the inhibition at 50 min, 10 µM [9] was 9.3%. It also gave an inhibition at 0.5 h, 10 µM [10] of 42%, an inhibition [11] of -5.5% and an inhibition [12] of 2%. For the same molecule, the inhibition [13] was 5.3%, the Activity [14] was 23.6% and the cytotoxicity at 72 h, 1 µM [15] was 5.7%. For the same molecule, the cytotoxicity at 72 h, 30 µM [16] was 5.1%, the cytotoxicity at 72 h, 100 µM [17] was 33.9% and the Papp at 10 µM [18] was 24.6 ×10⁻⁶ cm/s.
